Values after ≈ are worked out from the molar mass of the structure shown. Active and inactive are the calls of the source. The rule behind the calls is not given here.
What was measured:
Escherichia coli [1] = assay: Antimicrobial activity against wild type Escherichia coli DM4100 by agar or broth dilution method; type: functional
Summary of the method: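 K-12 strain grown in LB at 37°C; 10^4–10^5 CFU applied to agar plates or broth with a dilution series of compound; colonies counted after 2 days or turbidity scored after 1 day. MIC99 is the concentration blocking colony formation by 99%, interpolated from log-log plots.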

Escherichia coli [2] = assay: Antimicrobial activity against wild type Escherichia coli DM4100 assessed as bactericidal activity; type: functional
Summary of the method: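 Liquid-culture killing: E. coli at 5 × 10^6 CFU/ml exposed 20 h to a range of drug concentrations, survivors counted by dilution and plating on drug-free agar incubated overnight at 37°C; MBC taken as concentration lowering survival by 99.9%.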

Escherichia coli [3] = assay: Ratio of MBC to MIC99 in wild type Escherichia coli DM4100; type: functional
Summary of the method: (§1)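 MBC (99.9% kill after 20 h in liquid at 5 × 10^6 CFU/ml, survivors plated on drug-free agar) divided by MIC99 (99% block of colony formation, agar or broth dilution with 10^4–10^5 CFU, log-log interpolation); efflux-deficient tolC strain for line 4, wild-type DM4100 for line 5.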

Escherichia coli [4] = assay: Ratio of mutant prevention concentration to MIC99 for wild type Escherichia coli DM4100; type: functional
Summary of the method: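 Population analysis: stationary-phase DM4100 from LB spread on agar plates spanning a broad drug range; colonies counted, passaged on drug-free agar, then retested at the selecting concentration to confirm resistance. MPC is the concentration blocking colony formation from 10^10 CFU, expressed relative to MIC99.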

Escherichia coli [5] = assay: Reduction quinolone resistant mutation in wild type Escherichia coli DM4100 assessed as decrease in recovery of resistant bacterial mutant colonies at 2 times MIC by agar plate assay; type: functional, organism-based
Escherichia coli [6] = assay: Reduction quinolone resistant mutation in wild type Escherichia coli DM4100 assessed as decrease in recovery of resistant bacterial mutant colonies at 5 times MIC by agar plate assay; type: functional, organism-based
Summary of the method: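 Same agar-plate accumulation assay at 5× MIC99 with an inoculum of 10^9 CFU. Drug added to molten LB agar, incubated at 37°C, and cumulative colonies scored at daily intervals. Repeated with inocula of 8 × 10^6 to 10^10 CFU in two replicate experiments.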

Escherichia coli [7] = assay: Antimicrobial activity against wild type Escherichia coli DM4100 assessed as decrease in bacterial survival at 3 times MIC by agar plate method; type: functional, organism-based
Summary of the method: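 DM4100 (10^4 to 10^8 CFU) spread on quartered agar plates with drug at three times MIC; at various times a quarter excised, washed with LB, cells pelleted (5,000 × g, 5 min), diluted onto drug-free agar at 37°C, colonies counted at 24 and 48 h. Survival relative to untreated input, corrected for resistant mutants scored on 0.02 μg/ml ciprofloxacin agar; two replicate experiments.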

Escherichia coli [8] = assay: Reduction quinolone resistant mutation in wild type Escherichia coli DM4100 assessed as decrease in recovery of resistant bacterial mutant colonies by agar plate assay; type: functional, organism-based
Summary of the method: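 Drug added to molten LB agar; 10^4–10^10 CFU of E. coli applied and incubated at 37°C for up to 2 weeks, with cumulative colonies counted daily. Day-1 colonies are taken as the preexisting-mutant baseline. Drug concentration is normalized to MIC99.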

Escherichia coli [9] = assay: Antimicrobial activity against Escherichia coli KD1397 containing tolC::Tn10 gyrA+ mutant by agar or broth dilution method; type: functional
Summary of the method: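 MIC by agar or broth dilution in LB, 37°C: 10^4–10^5 CFU applied to plates or broth cultures with serial compound concentrations. Colonies counted after 2 days, or turbid growth scored after 1 day. MIC99 is the minimal concentration blocking colony formation by 99%, interpolated from log-log plots.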

Escherichia coli [10] = assay: Antimicrobial activity against Escherichia coli KD1397 containing tolC::Tn10 gyrA+ mutant assessed as bactericidal activity; type: functional
Summary of the method: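 Liquid-culture lethality: 5 × 10^6 CFU/ml aliquots exposed 20 h to a range of compound concentrations; survivors counted by dilution and plating on drug-free LB agar, overnight at 37°C. MBC taken as the concentration lowering survival by 99.9%.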

Escherichia coli [11] = assay: Ratio of MBC to MIC99 in Escherichia coli KD1397 containing tolC::Tn10 gyrA+ mutant; type: functional; summary of the method: as §1
Escherichia coli [12] = assay: Ratio of mutant prevention concentration to MIC99 for Escherichia coli KD1397 containing tolC::Tn10 gyrA+ mutant; type: functional

CCN1CCN(c2c(F)cc3c(=O)c(C(=O)O)cn(C4CC4)c3c2OC)CC1
MIC99 (Escherichia coli [1]): 0.14 µg/mL (≈ 0.36 µM) | MBC (Escherichia coli [2]): 0.27 µg/mL (≈ 0.693 µM) | Ratio (Escherichia coli [3]): 1.9 | Ratio (Escherichia coli [4]): 7 | inhibition (Escherichia coli [5]): Active | inhibition (Escherichia coli [6]): Active | inhibition (Escherichia coli [7]): Active

CCn1cc(C(=O)O)c(=O)c2ccc(C)nc21
inhibition (Escherichia coli [8]): Dose-dependent effect

CCC1CN(c2c(F)cc3c(=O)c(C(=O)O)cn(C4CC4)c3c2OC)CCN1 (configuration not stated)
MIC99 (Escherichia coli [1]): 0.11 µg/mL (≈ 0.282 µM) | MBC (Escherichia coli [2]): 0.33 µg/mL (≈ 0.847 µM) | Ratio (Escherichia coli [3]): 3 | Ratio (Escherichia coli [4]): 6 | inhibition (Escherichia coli [5]): Active | inhibition (Escherichia coli [6]): Active | inhibition (Escherichia coli [7]): Active

CCC1CN(c2cc3c(cc2F)c(=O)c(C(=O)O)cn3C2CC2)CCN1 (configuration not stated)
MIC99 (Escherichia coli [1]): 0.045 µg/mL (≈ 0.125 µM) | MBC (Escherichia coli [2]): 0.16 µg/mL (≈ 0.445 µM) | Ratio (Escherichia coli [3]): 3.5 | Ratio (Escherichia coli [4]): 10 | inhibition (Escherichia coli [5]): Active | inhibition (Escherichia coli [6]): Active | inhibition (Escherichia coli [7]): Active

COc1c(N2CC[C@@H](CN)C2)c(F)cc2c(=O)c(C(=O)O)cn(C3CC3)c12
MIC99 (Escherichia coli [9]): 0.004 µg/mL (≈ 0.0107 µM) | MBC (Escherichia coli [10]): 0.01 µg/mL (≈ 0.0266 µM) | Ratio (Escherichia coli [11]): 2.5 | Ratio (Escherichia coli [12]): 8

COc1c(N2CC[C@@H](CN)C2)c(F)cc2c(=O)n(N)c(=O)n(C3CC3)c12
MIC99 (Escherichia coli [9]): 0.5 µg/mL (≈ 1.38 µM) | MBC (Escherichia coli [10]): 1 µg/mL (≈ 2.75 µM) | Ratio (Escherichia coli [11]): 2 | Ratio (Escherichia coli [12]): 3

CCN1CCN(c2cc3c(cc2F)c(=O)c(C(=O)O)cn3C2CC2)CC1 [ENROFLOXACIN]
MIC99 (Escherichia coli [1]): 0.022 µg/mL (≈ 0.0612 µM) | MBC (Escherichia coli [2]): 0.07 µg/mL (≈ 0.195 µM) | Ratio (Escherichia coli [3]): 3.2 | Ratio (Escherichia coli [4]): 15 | inhibition (Escherichia coli [5]): Active | inhibition (Escherichia coli [6]): Active | inhibition (Escherichia coli [7]): Active
